Activity calls are given as the source filed them. The rule behind the calls is not given here.
Columns and labels:
[1] = biological target: Glutamate NMDA receptor; Grin1/Grin2c (Rattus norvegicus, UniProt P35439+Q00961); assay: Activity at rat recombinant GluN1/GluN2C receptor assessed as potentiation of glycine/glutamate-induced activation by two-electrode voltage clamp technique; assay type: protein-complex assay
[2] = biological target: Glutamate NMDA receptor; Grin1/Grin2a (Rattus norvegicus) (UniProt P35439+Q00959); assay: Activity at rat recombinant GluN1/GluN2A receptor expressed in Xenopus oocytes assessed as potentiation of glycine/glutamate-induced effect at 100 uM by two-electrode voltage clamp technique relative to control; assay type: cell-based; conditions: Oocyte
Procedure, shortened: (§1)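 Two-electrode voltage clamp of oocytes at -40 mV, 2–5 days after cRNA injection. Bath solution (mM) 90 NaCl, 1.0 KCl, 0.5 BaCl₂, 0.005 EDTA, 10 HEPES, pH 7.4, 23°C. Compound applied with 100 µM glutamate plus 30 µM glycine; DMSO 0.05–0.5% final. Current expressed as percent of response without compound. For GluN2A, some oocytes were pretreated with 50 µM BAPTA-AM for 10 min or injected with K-BAPTA.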

[3] = biological target: Ionotropic glutamate receptor NMDA 1/2D (Rattus norvegicus, UniProt P35439+Q62645); assay: Activity at rat recombinant GluN1/GluN2D receptor assessed as potentiation of glycine/glutamate-induced activation by two-electrode voltage clamp technique; assay type: protein-complex assay
Chain of Ionotropic glutamate receptor NMDA 1/2D (Q62645 whole entry, other chains not shown): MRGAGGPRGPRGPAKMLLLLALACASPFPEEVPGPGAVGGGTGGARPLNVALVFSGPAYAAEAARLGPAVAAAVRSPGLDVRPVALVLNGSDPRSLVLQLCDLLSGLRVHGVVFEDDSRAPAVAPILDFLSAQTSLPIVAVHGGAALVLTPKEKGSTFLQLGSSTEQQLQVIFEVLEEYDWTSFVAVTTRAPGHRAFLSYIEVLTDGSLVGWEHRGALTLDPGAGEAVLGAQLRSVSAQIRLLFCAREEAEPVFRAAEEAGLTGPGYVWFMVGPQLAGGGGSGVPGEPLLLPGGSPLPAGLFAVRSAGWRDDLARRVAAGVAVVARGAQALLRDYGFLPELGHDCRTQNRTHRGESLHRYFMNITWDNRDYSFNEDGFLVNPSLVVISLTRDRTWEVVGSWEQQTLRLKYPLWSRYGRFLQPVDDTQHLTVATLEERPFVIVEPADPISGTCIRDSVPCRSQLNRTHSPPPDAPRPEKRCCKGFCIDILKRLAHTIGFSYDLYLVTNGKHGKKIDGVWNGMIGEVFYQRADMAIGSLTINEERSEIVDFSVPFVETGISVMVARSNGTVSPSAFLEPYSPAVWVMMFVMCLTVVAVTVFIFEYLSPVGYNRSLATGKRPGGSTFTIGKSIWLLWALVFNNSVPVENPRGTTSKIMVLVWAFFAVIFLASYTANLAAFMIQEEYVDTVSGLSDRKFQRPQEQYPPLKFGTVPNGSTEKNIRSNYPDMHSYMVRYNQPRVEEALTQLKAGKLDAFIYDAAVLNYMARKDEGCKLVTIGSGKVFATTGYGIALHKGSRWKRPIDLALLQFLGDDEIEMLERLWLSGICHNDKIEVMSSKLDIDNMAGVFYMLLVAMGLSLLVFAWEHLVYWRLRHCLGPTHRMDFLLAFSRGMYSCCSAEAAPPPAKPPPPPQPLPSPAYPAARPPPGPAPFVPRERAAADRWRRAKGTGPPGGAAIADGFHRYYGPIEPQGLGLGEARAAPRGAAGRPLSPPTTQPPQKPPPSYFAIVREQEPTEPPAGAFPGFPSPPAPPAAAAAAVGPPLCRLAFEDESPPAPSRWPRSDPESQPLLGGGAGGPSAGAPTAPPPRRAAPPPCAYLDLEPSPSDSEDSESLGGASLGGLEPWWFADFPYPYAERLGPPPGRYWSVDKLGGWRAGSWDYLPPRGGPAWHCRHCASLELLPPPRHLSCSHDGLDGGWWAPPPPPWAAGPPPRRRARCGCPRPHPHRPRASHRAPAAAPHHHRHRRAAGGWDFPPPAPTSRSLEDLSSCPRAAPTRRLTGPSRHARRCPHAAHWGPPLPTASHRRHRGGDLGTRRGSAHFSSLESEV

[4] = biological target: Glutamate NMDA receptor; Grin1/Grin2b (Rattus norvegicus) (UniProt P35439+Q00960); assay: Activity at rat recombinant GluN1/GluN2B receptor expressed in Xenopus oocytes assessed as potentiation of glycine/glutamate-induced effect at 100 uM by two-electrode voltage clamp technique relative to control; assay type: cell-based; conditions: Oocyte; procedure, shortened: as §1
[5] = biological target: Glutamate receptor 1 (Rattus norvegicus) (UniProt P19490); assay: Activity at rat recombinant GluA1 receptor expressed in Xenopus oocytes assessed as effect on glutamate-induced response by two-electrode voltage clamp technique; assay type: cell-based; conditions: Oocyte
Chain of Glutamate receptor 1 (Rattus norvegicus) (P19490 whole entry): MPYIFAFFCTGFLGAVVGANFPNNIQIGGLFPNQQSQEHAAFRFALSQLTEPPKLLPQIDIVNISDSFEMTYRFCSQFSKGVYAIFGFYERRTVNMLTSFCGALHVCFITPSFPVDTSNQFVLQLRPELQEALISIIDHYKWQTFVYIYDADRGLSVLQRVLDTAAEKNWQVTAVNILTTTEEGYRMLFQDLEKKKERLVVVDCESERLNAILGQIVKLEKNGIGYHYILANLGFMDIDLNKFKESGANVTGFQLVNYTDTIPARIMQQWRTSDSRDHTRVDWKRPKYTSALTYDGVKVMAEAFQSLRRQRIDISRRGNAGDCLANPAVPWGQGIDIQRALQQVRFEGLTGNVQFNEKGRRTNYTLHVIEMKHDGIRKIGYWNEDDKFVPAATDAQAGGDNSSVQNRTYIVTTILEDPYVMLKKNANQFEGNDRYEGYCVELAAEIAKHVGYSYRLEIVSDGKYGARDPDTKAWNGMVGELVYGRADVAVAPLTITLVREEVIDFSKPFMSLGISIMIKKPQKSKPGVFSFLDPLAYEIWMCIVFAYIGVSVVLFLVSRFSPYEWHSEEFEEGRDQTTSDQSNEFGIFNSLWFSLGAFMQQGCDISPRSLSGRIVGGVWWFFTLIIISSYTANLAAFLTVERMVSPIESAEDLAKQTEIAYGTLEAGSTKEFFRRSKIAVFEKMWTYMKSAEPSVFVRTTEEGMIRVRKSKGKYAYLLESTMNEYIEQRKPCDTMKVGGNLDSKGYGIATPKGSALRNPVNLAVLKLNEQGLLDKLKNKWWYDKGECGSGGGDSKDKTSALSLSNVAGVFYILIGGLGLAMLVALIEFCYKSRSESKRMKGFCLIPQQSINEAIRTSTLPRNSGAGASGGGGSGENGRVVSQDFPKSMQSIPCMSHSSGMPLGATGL
Procedure, shortened: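 Oocytes injected with 1–5 ng cRNA, kept in Barth's solution at 15°C for 2–5 days. Clamped at -40 mV in 90 NaCl, 1.0 KCl, 0.5 BaCl₂, 0.005 EDTA, 10 HEPES (mM), pH 7.4, 23°C. Receptors activated by 100 µM glutamate with compound co-applied. GluK2 oocytes pretreated with 10 µM concanavalin A for 10 min. DMSO 0.05–0.5% final.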

[6] = biological target: Glutamate NMDA receptor; Grin1/Grin2c (Rattus norvegicus) (UniProt P35439+Q00961); assay: Activity at rat recombinant GluN1/GluN2C receptor expressed in Xenopus oocytes assessed as potentiation of glycine/glutamate-induced activation at 100 uM by two-electrode voltage clamp technique relative to control; assay type: cell-based; conditions: Oocyte; procedure, shortened: as §1

Structure (SMILES)	EC50 [1]	EC50 [3]	also measured
CCc1ccc(OCC2c3cc(OC)c(OC)cc3CCN2C(=O)c2ccccc2)cc1 (racemic)	23 µM		
COc1ccc(OCC2c3cc(OC)c(OC)cc3CCN2C(=O)c2ccccc2C)cc1 (racemic)			Activity [2]: 70%
COc1ccc(OCC2c3cc(OC)c(OC)cc3CCN2C(=O)c2ccc(Cl)cc2)cc1 (racemic)	4.1 µM		
COc1cc2c(cc1OC)C(COc1ccc(SC)cc1)N(C(=O)c1cccc(Cl)c1)CC2 (racemic)	5.1 µM	5.3 µM	
COc1ccc(OCC2c3cc4c(cc3CCN2C(=O)c2ccccc2)OCO4)cc1 (racemic)			Activity [2]: 70%
COc1ccc(OCC2c3ccc(C)cc3CCN2C(=O)c2ccccc2)cc1 (racemic)	24 µM		
COc1ccc(OCC2c3cc(OC)c(OC)cc3CCN2C(=O)N2CCOCC2)cc1 (racemic)			Activity [4]: Active
COc1ccc(OCC2c3cc4c(cc3CCN2C(=O)c2cccc(Cl)c2)OCO4)cc1 (racemic)	16 µM	7.4 µM	Activity [5]: inactive
COc1ccc(CCC2c3cc(OC)c(OC)cc3CCN2C(=O)c2cccc(Br)c2)cc1 (racemic)	11 µM	15 µM	Activity [5]: inactive
COc1ccc(OCC2c3cc(OC)c(OC)cc3CCN2C(=O)c2cccc(I)c2)cc1 (racemic)	4 µM	4.9 µM	
COc1ccc(/C=C/C2c3cc(OC)c(OC)cc3CCN2C(=O)c2cccc(Br)c2)cc1 (racemic)	2.8 µM	2.8 µM	Activity [5]: inactive
COc1ccc(OCC2c3cc(OC)c(OC)cc3CCN2C(=S)Nc2cccc(C)c2)cc1 (racemic)	5.2 µM	4.9 µM	
COc1ccc(OCC2c3ccc(OCc4ccccc4)cc3CCN2C(=O)c2ccccc2)cc1 (racemic)	0.7 µM	2.3 µM	
COc1ccc(/C=C/C2c3ccc(OC)cc3CCN2C(=O)c2cccc(Cl)c2)cc1 (racemic)	1 µM	1 µM	Activity [5]: inactive
COc1ccc(OCC2c3cc(OC)c(OC)cc3CCN2C(=O)c2ccc(Cl)c(Cl)c2)cc1 (racemic)	21 µM	24 µM	
COc1ccc(OCC2c3cc(OC)c(OC)cc3CCN2C(=O)c2ccc3ccccc3c2)cc1 (racemic)			Activity [6]: 136%; Activity [5]: inactive
COc1ccc(/C=C/C2c3ccc(OC)cc3CCN2C(=O)c2cccc(Br)c2)cc1 (racemic)	1.5 µM	1.7 µM	Activity [5]: inactive
CCOc1ccc(OCC2c3cc(OC)c(OC)cc3CCN2C(=O)c2cccc(Br)c2)cc1 (racemic)			Activity [4]: Active
COc1ccc(OCC2c3ccc(C)cc3CCN2C(=O)c2cccc(Br)c2)cc1 (racemic)	3.2 µM	3.6 µM	
COc1ccc(OCC2c3cc(OC)c(OC)cc3CCN2C(=O)CN2CCOCC2)cc1 (racemic)			Activity [5]: inactive
COC(=O)c1ccc(OCC2c3cc(OC)c(OC)cc3CCN2C(=O)c2cccc(Cl)c2)cc1 (racemic)			Activity [4]: Active
CCOc1ccc(OCC2c3cc(OC)c(OC)cc3CCN2C(=O)c2cccc(Cl)c2)cc1 (racemic)			Activity [4]: Active
COc1ccc(OCC2c3cc(OC)c(OC)cc3CCN2C(=O)c2cccc(C(Cl)Cl)c2)cc1 (racemic)	3.7 µM	5.4 µM	
COc1ccc(CCC2c3cc(OC)c(OC)cc3CCN2C(=O)c2cccc(Cl)c2)cc1 (racemic)			Activity [5]: inactive
COc1ccc(OCC2c3cc(OC)c(OC)cc3CCN2C(=O)c2cccs2)cc1 (racemic)	9 µM		
COc1ccc(OCC2c3cc(OC)c(OC)cc3CCN2C(=O)c2ccc(F)c(Cl)c2)cc1 (racemic)	5.3 µM	5.3 µM	
COc1ccc(OCC2c3cc(C)c(C)cc3CCN2C(=O)c2cccc(Br)c2)cc1 (racemic)	0.9 µM	1.1 µM	
COc1ccc(OCC2c3cc(OC)c(OC)cc3CCN2C(=O)c2cccc(-c3ccccc3)c2)cc1 (racemic)	2.9 µM	3.6 µM	

Source: ChEMBL document CHEMBL2396604, “Synthesis and structure activity relationship of tetrahydroisoquinoline-based potentiators of GluN2C and GluN2D containing N-methyl-D-aspartate receptors” (J Med Chem, 2013)
